# In ChEMBL document CHEMBL4020842, “Discovery of N1-(4-((7-Cyclopentyl-6-(dimethylcarbamoyl)-7 H-pyrrolo[2,3- d]pyrimidin-2-yl)amino)phenyl)- N8-hydroxyoctanediamide as a Novel Inhibitor Targeting Cyclin-dependent Kinase 4/9 (CDK4/9) and Histone Deacetlyase1 (HDAC1) against Malignant Cancer” (J Med Chem, 2018):
# Active and inactive are the calls of the source. The rule behind the calls is not given here.
# Experiments:
# [1] = system: HepG2; assay: Induction of apoptosis in human HepG2 cells assessed as late apoptotic cells at 5 uM after 48 hrs by annexin V-FITC/propidium iodide staining based flow cytometry (reference value: 0.64%); type: functional
# [2] = molecular target: T1, Histone deacetylase 1 (Homo sapiens, UniProt Q13547); assay: Inhibition of HDAC1 (unknown origin)
# [3] = system: Rattus norvegicus; assay: Apparent volume of distribution at steady state in Sprague-Dawley rat at 20 mg/kg, po administered as single dose by HPLC analysis; type: ADME, organism-based; settings: in vivo
# [4] = system: A549; assay: Induction of apoptosis in human A549 cells assessed as late apoptotic cells at 1 uM after 48 hrs by annexin V-FITC/propidium iodide staining based flow cytometry (reference value: 0.88%); type: functional
# [5] = system: A549; assay: Inhibition of CDK4 protein expression in human A549 cells at 0.1 to 1 uM after 24 hrs by immunofluorescence assay; type: functional, cell-based
# How it was run: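 Cells treated 24 h with test compound or vehicle. For the CDK4 read-out the compound was used at 100 nM, and for acetyl-histone H3 at 1 µM. CDK4 and acetyl-histone H3 were then detected by immunofluorescence staining and compared with vehicle-treated cells.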
# [6] = system: A549; assay: Induction of apoptosis in human A549 cells assessed as live cells at 5 uM after 48 hrs by annexin V-FITC/propidium iodide staining based flow cytometry (reference value: 92.7%); type: functional
# [7] = system: A549; assay: Induction of apoptosis in human A549 cells assessed as early apoptotic cells at 1 uM after 48 hrs by annexin V-FITC/propidium iodide staining based flow cytometry (reference value: 0.41%); type: functional
# [8] = system: Hep 3B2; assay: Induction of apoptosis in human Hep3B cells assessed as necrotic cells at 1 uM after 48 hrs by annexin V-FITC/propidium iodide staining based flow cytometry (reference value: 4.97%); type: functional
# [9] = system: T47D; assay: Cell cycle arrest in human T47D cells assessed as accumulation at G2 phase at 2.5 to 10 uM after 24 hrs by propidium iodide staining based flow cytometry; type: functional
# How it was run: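 Cells were exposed for 24 h to a range of concentrations (625 nM, 2.5 and 10 µM), with DMSO vehicle as control. They were then stained with propidium iodide and analysed by flow cytometry to obtain the percentages of cells in G0/G1, S and G2 phases.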
# [10] = system: T47D; assay: Cytotoxicity against human T47D cells assessed as reduction in cell viability after 72 hrs by CCK8 assay; type: functional, cell-based
# [11] = molecular target: Serine/threonine-protein kinase TAO2 (Homo sapiens, UniProt Q9UL54); assay: Inhibition of recombinant human N-terminal His6-tagged TAO2 expressed in sf21 cells
# [12] = system: NCI-H460; assay: Induction of apoptosis in human NCI-H460 cells assessed as live cells at 5 uM after 48 hrs by annexin V-FITC/propidium iodide staining based flow cytometry (reference value: 97.3%); type: functional
# [13] = system: A549; assay: Induction of apoptosis in human A549 cells assessed as necrotic cells at 5 uM after 48 hrs by annexin V-FITC/propidium iodide staining based flow cytometry (reference value: […]%); type: functional
# [14] = system: Hep 3B2; assay: Induction of apoptosis in human Hep3B cells assessed as live cells at 5 uM after 48 hrs by annexin V-FITC/propidium iodide staining based flow cytometry (reference value: 97.9%); type: functional
# [15] = molecular target: CDK4/Cyclin D3 (Homo sapiens, UniProt P11802); assay: Inhibition of recombinant human full length N-terminal GST-tagged CDK4/Cyclin-D3 co-expressed in baculovirus infected sf21 cells using Rb substrate in presence of [gamma33P]ATP after 10 mins by scintillation counting method
# [16] = system: HepG2; assay: Downregulation of CDK4 protein expression in human HepG2 cells after 48 hrs by Western blot method; type: functional, cell-based
# [17] = system: T47D; assay: Induction of apoptosis in human T47D cells after 48 hrs by Hoechst 33342 staining based assay; type: functional, cell-based
# How it was run: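 T47D cultures were incubated with test agent for 48h, then stained with Hoechst 33342. Apoptotic bodies were examined by imaging and compared with untreated cells.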
# [18] = molecular target: T1, Histone deacetylase 1; assay: Inhibition of HDAC1 in human T47D cells assessed as increase in p53 phosphorylation at Ser15 residue at 1 to 5 uM after 48 hrs by Western blot method; type: cell-based
# [19] = Apparent volume of distribution at steady state in Sprague-Dawley rat at 20 mg/kg, iv administered as single dose by HPLC analysis; type: ADME, organism-based; settings: in vivo, read-out: Vdss(app)
# [20] = system: MDA-MB-231; assay: Induction of apoptosis in human MDA-MB-231 cells assessed as caspase-3 cleavage after 48 hrs by Western blot method; type: functional, cell-based
# How it was run: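 Cells were treated with or without test agent, alongside a control, for 48h. They were then lysed and analysed by Western blot for Bcl-2 protein and cleaved caspase 3.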
# [21] = Half life in Sprague-Dawley rat at 20 mg/kg, ip administered as single dose by HPLC analysis; type: ADME, organism-based; settings: in vivo
# [22] = system: 4T1; assay: Antitumor activity against mouse Fluc-labeled 4T1 cells implanted in Balb/c mouse assessed as tumor growth inhibition at 130 mg/kg, po administered daily via gavage for 18 days by bioluminescence assay relative to control; type: functional; settings: 4T1, po, 432 h, read-out: TGI
# [23] = Aqueous solubility in water at 1 mg using methanesulfonic acid formulation sonicated for 24 hrs and incubated under unstirred condition for 24 hrs by HPLC method; type: physicochemical
# [24] = system: NCI-H460; assay: Induction of apoptosis in human NCI-H460 cells assessed as necrotic cells at 5 uM after 48 hrs by annexin V-FITC/propidium iodide staining based flow cytometry (reference value: 1.34%); type: functional
# [25] = molecular target: CDK9/cyclin T1 (Homo sapiens) (UniProt O60563+P50750); assay: Inhibition of recombinant human full length C-terminal 6His-tagged CDK9/Cyclin-T1 co-expressed in baculovirus infected sf21 cells at 1 uM using PDKtide substrate in presence of [gamma33P]ATP after 10 mins by scintillation counting method relative to control
# [26] = system: Hep 3B2; assay: Induction of apoptosis in human Hep3B cells after 48 hrs by annexin V-FITC/propidium iodide staining based flow cytometry; type: functional, cell-based
# [27] = Bioavailability in Sprague-Dawley rat at 20 mg/kg, ip administered as single dose by HPLC analysis; type: ADME, organism-based; settings: in vivo
# [28] = system: HepG2; assay: Induction of apoptosis in human HepG2 cells assessed as live cells at 5 uM after 48 hrs by annexin V-FITC/propidium iodide staining based flow cytometry (reference value: 96.7%); type: functional
# [29] = molecular target: CDK4/CDK9 (Homo sapiens) (UniProt P11802+P50750); assay: Inhibition of CDK4/CDK9 in human T47D cells assessed as reduction in Rb phosphorylation at Ser807/811 residues at 1 uM after 48 hrs by Western blot method; type: cell-based
# [30] = system: Mus musculus; assay: Downregulation of phosphorylated Rb level in tumor of Balb/c mouse implanted with mouse Fluc-labeled 4T1 cells at 90 to 130 mg/kg, po administered via gavage daily for 18 days by immunohistochemical analysis; type: functional, organism-based
# How it was run: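 4T1 cells were labeled with firefly luciferase by lentiviral transduction and implanted orthotopically into the mammary fat pads of 6−8-week-old female BALB/c mice. Dosing by oral gavage began once tumors averaged 100 mm3, at 90 and 130 mg/kg. p-Rb in tumors was assessed by immunohistochemistry.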
# [31] = system: Hep 3B2; assay: Induction of apoptosis in human Hep3B cells assessed as late apoptotic cells at 5 uM after 48 hrs by annexin V-FITC/propidium iodide staining based flow cytometry (reference value: 5.25%); type: functional
# T1 sequence (Q13547 whole entry): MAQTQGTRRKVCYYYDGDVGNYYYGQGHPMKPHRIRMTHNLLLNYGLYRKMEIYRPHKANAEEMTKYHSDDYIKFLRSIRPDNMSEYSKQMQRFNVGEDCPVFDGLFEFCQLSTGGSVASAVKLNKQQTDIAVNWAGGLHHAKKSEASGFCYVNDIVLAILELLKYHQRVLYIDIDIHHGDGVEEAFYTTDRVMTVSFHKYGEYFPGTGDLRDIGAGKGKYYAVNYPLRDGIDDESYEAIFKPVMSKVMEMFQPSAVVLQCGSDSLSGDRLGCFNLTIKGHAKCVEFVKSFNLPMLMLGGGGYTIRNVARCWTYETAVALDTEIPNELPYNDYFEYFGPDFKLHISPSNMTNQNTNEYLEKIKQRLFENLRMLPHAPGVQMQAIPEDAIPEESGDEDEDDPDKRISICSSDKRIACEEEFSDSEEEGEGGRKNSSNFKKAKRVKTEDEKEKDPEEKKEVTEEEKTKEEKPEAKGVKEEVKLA
# Sequence of Serine/threonine-protein kinase TAO2 (Q9UL54 whole entry): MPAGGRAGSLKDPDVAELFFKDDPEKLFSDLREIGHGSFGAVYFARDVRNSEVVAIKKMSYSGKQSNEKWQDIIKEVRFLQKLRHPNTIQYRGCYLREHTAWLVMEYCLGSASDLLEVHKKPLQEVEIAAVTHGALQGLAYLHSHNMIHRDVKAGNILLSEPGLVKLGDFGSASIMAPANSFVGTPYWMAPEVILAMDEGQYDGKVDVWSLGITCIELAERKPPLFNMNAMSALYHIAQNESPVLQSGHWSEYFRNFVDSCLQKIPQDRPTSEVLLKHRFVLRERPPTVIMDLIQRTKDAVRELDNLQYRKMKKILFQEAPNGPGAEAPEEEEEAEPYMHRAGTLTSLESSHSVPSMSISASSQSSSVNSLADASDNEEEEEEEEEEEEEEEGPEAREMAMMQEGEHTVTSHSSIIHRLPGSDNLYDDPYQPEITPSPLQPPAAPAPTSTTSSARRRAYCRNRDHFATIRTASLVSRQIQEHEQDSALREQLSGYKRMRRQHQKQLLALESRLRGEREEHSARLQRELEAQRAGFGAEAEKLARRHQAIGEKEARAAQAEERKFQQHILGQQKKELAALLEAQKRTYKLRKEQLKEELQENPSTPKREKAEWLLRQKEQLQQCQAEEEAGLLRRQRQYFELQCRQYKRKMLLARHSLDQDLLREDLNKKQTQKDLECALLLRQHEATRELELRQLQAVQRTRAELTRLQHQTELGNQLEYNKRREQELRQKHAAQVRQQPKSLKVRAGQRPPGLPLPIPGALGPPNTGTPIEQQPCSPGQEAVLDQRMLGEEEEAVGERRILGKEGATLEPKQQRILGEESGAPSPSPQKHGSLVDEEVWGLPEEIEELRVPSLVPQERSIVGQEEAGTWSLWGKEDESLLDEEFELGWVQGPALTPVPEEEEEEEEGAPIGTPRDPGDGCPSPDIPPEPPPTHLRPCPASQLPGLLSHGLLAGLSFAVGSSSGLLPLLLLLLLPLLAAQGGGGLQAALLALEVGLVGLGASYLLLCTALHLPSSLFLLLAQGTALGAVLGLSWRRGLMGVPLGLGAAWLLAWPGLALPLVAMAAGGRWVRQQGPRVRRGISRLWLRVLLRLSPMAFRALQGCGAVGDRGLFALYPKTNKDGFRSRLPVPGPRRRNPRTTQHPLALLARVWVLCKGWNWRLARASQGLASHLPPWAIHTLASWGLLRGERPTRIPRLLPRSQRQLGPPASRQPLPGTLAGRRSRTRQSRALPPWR
# Sequence of CDK4/Cyclin D3 (P11802 whole entry): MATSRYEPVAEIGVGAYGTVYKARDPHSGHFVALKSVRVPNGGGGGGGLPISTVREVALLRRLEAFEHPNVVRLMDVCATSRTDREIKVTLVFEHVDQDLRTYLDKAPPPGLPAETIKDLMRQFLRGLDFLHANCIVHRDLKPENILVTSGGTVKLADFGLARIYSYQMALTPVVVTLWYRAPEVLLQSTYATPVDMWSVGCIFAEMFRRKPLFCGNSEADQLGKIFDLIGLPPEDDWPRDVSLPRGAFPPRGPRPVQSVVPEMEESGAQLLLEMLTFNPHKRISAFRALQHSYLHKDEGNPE
# Sequence of CDK4/Cyclin D3 (P30281 whole entry, further chain): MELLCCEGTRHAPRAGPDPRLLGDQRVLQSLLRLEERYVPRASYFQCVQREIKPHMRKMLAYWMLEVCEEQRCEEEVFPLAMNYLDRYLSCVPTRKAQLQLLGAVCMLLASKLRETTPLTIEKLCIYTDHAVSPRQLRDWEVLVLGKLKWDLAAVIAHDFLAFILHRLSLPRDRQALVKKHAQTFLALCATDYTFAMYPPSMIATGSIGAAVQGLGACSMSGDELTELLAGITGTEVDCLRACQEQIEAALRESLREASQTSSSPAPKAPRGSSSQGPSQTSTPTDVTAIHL
# Sequence of CDK4/CDK9 (Homo sapiens) (P11802 whole entry, looked up): as the sequence (P11802 whole entry) above
# Sequence of CDK4/CDK9 (Homo sapiens) (P50750 whole entry, looked up): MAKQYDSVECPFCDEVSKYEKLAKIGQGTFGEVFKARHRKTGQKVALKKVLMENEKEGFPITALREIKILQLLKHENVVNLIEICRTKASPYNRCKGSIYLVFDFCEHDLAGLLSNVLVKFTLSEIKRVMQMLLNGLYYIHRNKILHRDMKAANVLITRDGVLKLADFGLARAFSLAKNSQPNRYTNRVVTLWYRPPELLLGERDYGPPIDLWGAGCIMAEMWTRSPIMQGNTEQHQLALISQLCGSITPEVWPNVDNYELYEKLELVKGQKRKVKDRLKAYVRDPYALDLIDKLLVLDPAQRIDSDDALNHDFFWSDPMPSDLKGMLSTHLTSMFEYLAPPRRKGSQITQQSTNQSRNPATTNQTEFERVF
compound,measurement,setting,value
CN(C)C(=O)c1cc2cnc(Nc3ccc(NC(=O)CCCCCCC(=O)NO)cc3)nc2n1C1CCCC1,Activity,[1],11.1%
same,IC50,[2],2.2 nM
same,Vdss(app),[3],431.52 L/kg
same,Activity,[4],1.93%
same,inhibition,[5],Active
same,Activity,[6],80.5%
same,Activity,[7],0.57%
same,Activity,[8],3.3%
same,Activity,[9],Active
same,IC50,[10],2590 nM
same,IC50,[11],84 nM
same,Activity,[12],88.9%
same,Activity,[13],4.16%
same,Activity,[14],81%
same,IC50,[15],8.8 nM
same,Activity,[16],Dose-dependent effect
same,Activity,[17],Active
same,inhibition,[18],Active
same,Vd,[19],49 L/kg
same,Activity,[20],Active
same,half-life,[21],9.65 h
same,inhibition in vivo at 130 mg/kg,[22],79.3%
same,solubility at 24 h,[23],526 µg/mL
same,Activity,[24],3.88%
same,inhibition,[25],97%
same,Activity,[26],Dose-dependent effect
same,bioavailability,[27],34.7%
same,Activity,[28],76.4%
same,inhibition,[29],Active
same,Activity,[30],Active
same,Activity,[31],10.4%
